Experimental data from ChEMBL document CHEMBL4270662, “Discovery of Orally Active Inhibitors of Brahma Homolog (BRM)/SMARCA2 ATPase Activity for the Treatment of Brahma Related Gene 1 (BRG1)/SMARCA4-Mutant Cancers” (J Med Chem, 2018).
pEC50, pIC50, pKd: −log10 of the molar value. In brackets after ≈: the same amount, converted by molar mass. Activity calls are given as the source filed them. The calls are words filed in the database; no cut-off is given here.

How the values were obtained:
[1] = molecular target: T1, SWI/SNF-related matrix-associated actin-dependent regulator of chromatin subfamily A member 4 (Homo sapiens, UniProt P51532); experiment: Binding affinity to BRG1 ATPase-SnAC domain (unknown origin) expressed in insect sf9 cells assessed as change in melting temperature at 500 uM by DSF-assay (reference value: 0 degreeC)
[2] = molecular target: T2, SWI/SNF-related matrix-associated actin-dependent regulator of chromatin subfamily A member 2 (Homo sapiens, UniProt P51531); experiment: Inhibition of recombinant His10-tagged ZZ-HCV3C-BRM ATPase-SnAC (636 to 1331 residues) (unknown origin) expressed in insect sf9 cells preincubated for 5 mins followed by pCMV-dR8.91 plasmid and ATP addition measured after 60 mins by ADP-Glo assay
[3] = molecular target: T1, SWI/SNF-related matrix-associated actin-dependent regulator of chromatin subfamily A member 4; experiment: Inhibition of recombinant His6-tagged BRG1 ATPase-SnAC (658 to 1361 residues) (unknown origin) expressed in insect sf9 cells preincubated for 5 mins followed by pCMV-dR8.91 plasmid and ATP addition measured after 60 mins by ADP-Glo assay
[4] = molecular target: T1, SWI/SNF-related matrix-associated actin-dependent regulator of chromatin subfamily A member 4; experiment: Binding affinity to BRG1 ATPase-SnAC domain (unknown origin) expressed in insect sf9 cells assessed as change in melting temperature at 100 uM by DSF-assay (reference value: 0 degreeC)
[5] = molecular target: T1, SWI/SNF-related matrix-associated actin-dependent regulator of chromatin subfamily A member 4; experiment: Binding affinity to BRG1 ATPase-SnAC domain (unknown origin) expressed in insect sf9 cells assessed as change in melting temperature at 100 uM in presence of ADP by DSF-assay (reference value: 0 degreeC)
[6] = molecular target: T2, SWI/SNF-related matrix-associated actin-dependent regulator of chromatin subfamily A member 2; experiment: Binding affinity to N-terminal avi-tagged BRM ATPase-SnAC domain (unknown origin) in absence of ADP by SPR assay
Outline: (§1)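 SPR at 10 °C: about 2000 RU of N-terminal Avi-tagged BRM ATPase-SnAC captured on a streptavidin chip, with a blank reference cell. Compound dose series injected 60 s at 100 µL/min with 120 s dissociation; data solvent-corrected, double-referenced and fit 1:1 for KD.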

[7] = molecular target: T2, SWI/SNF-related matrix-associated actin-dependent regulator of chromatin subfamily A member 2; experiment: Binding affinity to N-terminal avi-tagged BRM ATPase-SnAC domain (unknown origin) in presence of ADP by SPR assay; outline: as §1
[8] = molecular target: T1, SWI/SNF-related matrix-associated actin-dependent regulator of chromatin subfamily A member 4; experiment: Binding affinity to His6-tagged BRG1 ATPase-SnAC (658 to 1361 residues) (unknown origin) expressed in insect sf9 cells by ITC method
[9] = Thermodynamic solubility of the compound at 1 mg/ml pH 1 after 16 to 24 hrs by shake-flask method; assay type: physicochemical; conditions: buffer, read-out: Therm_solubility
[10] = Thermodynamic solubility of the compound at 1 mg/ml pH 6.8 after 16 to 24 hrs by shake-flask method; assay type: physicochemical; conditions: buffer, read-out: Therm_solubility
[11] = molecular target: T2, SWI/SNF-related matrix-associated actin-dependent regulator of chromatin subfamily A member 2; experiment: Inhibition of full length BRM ATPase (1 to 1572 residues) (unknown origin) expressed in insect sf9 cells preincubated for 5 mins followed by pCMV-dR8.91 plasmid and ATP addition measured after 60 mins by ADP-Glo assay
Outline: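 Full-length BRM (1-1572), purified from Sf9 cells by Ni or anti-FLAG affinity, then anion exchange and size exclusion. Reaction run 60 min at room temperature; ADP-Glo luminescence read-out; IC50 from duplicate means.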

[12] = molecular target: T2, SWI/SNF-related matrix-associated actin-dependent regulator of chromatin subfamily A member 2; experiment: Inhibition of recombinant His10-tagged ZZ-HCV3C-BRM ATPase-SnAC (636 to 1331 residues) (unknown origin) expressed in insect sf9 cells preincubated for 5 mins followed by pCMV-dR8.91 and 10 times ATP addition measured after 60 mins by ADP-Glo assay
Outline: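 BRM residues 636-1331 (tag removed by HCV3C cleavage), 5 nM final, preincubated with compound for 5 min at room temperature. Reaction started with ATP at 10x Km plus 2 nM pCMV-dR8.91 plasmid, run 60 min. ADP-Glo luminescence read; IC50 by nonlinear regression of duplicate averages.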

[13] = Inhibition of BRM/BRG1 mutant in human NCI-H1299 cells assessed as reduction in KRT80 gene expression after 24 hrs by luciferase reporter gene assay; assay type: cell-based; conditions: NCI-H1299, 24 h
Outline: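 NCI-H1299 cells carry NanoLuc knocked into the endogenous KRT80 locus and are grown in RPMI-1640 with 10% FBS. Plated at 500 cells/well and left overnight, then dosed over 10 points in 3-fold dilutions from 10 µM.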

[14] = Inhibition of BRM/BRG1 mutant-dependant cell proliferation in human SKMEL5 cells after 6 days by celltiter-glo luminescent cell viability assay; assay type: cell-based; conditions: SK-MEL-5, 144 h
SBC-5 = experiment: Antiproliferative activity against human SBC5 cells assessed as cell growth inhibition after 6 days by celltiter-glo luminescent cell viability assay; assay type: functional, cell-based; conditions: SBC-5, 144 h
[15] = Inhibition of BRM/BRG1 mutant in human RERF-LC-A1 cells assessed as reduction in KRT80 gene expression after 24 hrs by luciferase reporter gene assay; assay type: cell-based
Mus musculus [16] = experiment: Time required for unbound plasma concentration to reach above in vitro unbound EC50 for reduction in BRM/BRG1 mutant-induced KRT80 gene expression in human RERF-LC-A1 cells in athymic nude mouse at 20 mg/kg, po administered daily for 3 weeks; assay type: ADME, organism-based; conditions: in vivo, 504 h
Outline: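 Nude mice bearing RERF-LC-AI tumors were dosed orally once daily for 3 weeks at 20 mg/kg. The dose was a suspension in 0.5% methyl cellulose and 0.5% Tween 80 in water. Unbound plasma concentrations over time were compared with the cellular KRT80 EC50.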

RERF-LC-AI [17] = experiment: Anti-tumor activity in human RERF-LC-A1 cells xenografted in athymic nude mouse assessed as tumor growth inhibition at 7.5 mg/kg, po administered for 3 weeks measured twice per week during compound dosing relative to control; assay type: functional; conditions: 504 h, read-out: TGI
Outline: (§2)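 Nude mice bearing RERF-LC-AI xenografts were dosed orally with a suspension in 0.5% methyl cellulose and 0.5% Tween 80 in water. Dosing was daily for 3 weeks at 7.5 or 20 mg/kg. Tumor growth and tolerability were followed during dosing.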

RERF-LC-AI [18] = experiment: Anti-tumor activity in human RERF-LC-A1 cells xenografted in athymic nude mouse assessed as tumor growth inhibition at 20 mg/kg, po administered for 3 weeks measured twice per week during compound dosing relative to control; assay type: functional; conditions: 504 h, read-out: TGI; outline: as §2
Mus musculus [19] = experiment: In vivo inhibition of […] in human RERF-LC-A1 cells xenografted in athymic nude mouse assessed as reduction in KRT80 mRNA expression at 20 mg/kg, po measured at 16 hrs post last dose of 3 weeks of daily dosing by RT-PCR analysis; assay type: functional, organism-based
Outline: (§3)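 RERF-LC-AI tumor-bearing nude mice received oral compound daily, suspended in 0.5% methyl cellulose and 0.5% Tween 80 in water, at 7.5 or 20 mg/kg. Tumor KRT80 mRNA was measured at several post-dose time points, including 7 h and 16 h onward.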

RERF-LC-AI [20] = experiment: Anti-tumor activity in human RERF-LC-A1 cells xenografted in athymic nude mouse assessed as tumor growth at 30 mg/kg, po administered daily for 4 consecutive days followed by incubation for next 3 days in absence of compounds relative to control; assay type: functional
Mus musculus [21] = experiment: Toxicity in athymic nude mouse xenografted with human RERF-LC-A1 cells up to 20 mg/kg, po administered for 3 weeks; assay type: organism-based; conditions: in vivo, 504 h; outline: as §2
Mus musculus [22] = experiment: In vivo inhibition of BRM/BRG1 mutant in human RERF-LC-A1 cells xenografted in athymic nude mouse assessed as reduction in KRT80 gene expression at 20 mg/kg, po after 7 hrs by real-time PCR method; assay type: functional; outline: as §3
Mus musculus [23] = experiment: In vivo inhibition of BRM/BRG1 mutant in human RERF-LC-A1 cells xenografted in athymic nude mouse assessed as reduction in KRT80 gene expression at 20 mg/kg, po after 16 to 24 hrs by real-time PCR method; assay type: functional, organism-based; outline: as §3
Mus musculus [24] = experiment: In vivo inhibition of BRM/BRG1 mutant in human RERF-LC-A1 cells xenografted in po dosed athymic nude mouse assessed as reduction in KRT80 gene expression after 7 to 24 hrs by real-time PCR method; assay type: functional, organism-based; outline: as §3
[25] = molecular target: T2, SWI/SNF-related matrix-associated actin-dependent regulator of chromatin subfamily A member 2; experiment: Binding affinity to N-terminal MBP-fused human BRM RecA domain (705 to 960 residues) expressed in Escherichia coli BL21 Star (DE3) by ITC method
[26] = molecular target: SWI/SNF-related matrix-associated actin-dependent regulator of chromatin subfamily A member 2 (Homo sapiens, UniProt P51531, E852Q); experiment: Binding affinity to N-terminal MBP-fused human BRM RecA domain E852Q mutant expressed in Escherichia coli BL21 Star (DE3) by ITC method
SWI/SNF-related matrix-associated actin-dependent regulator of chromatin subfamily A member 2 (Homo sapiens, UniProt P51531, E852Q), sequence (P51531 whole entry E852Q, the tested form may be a part): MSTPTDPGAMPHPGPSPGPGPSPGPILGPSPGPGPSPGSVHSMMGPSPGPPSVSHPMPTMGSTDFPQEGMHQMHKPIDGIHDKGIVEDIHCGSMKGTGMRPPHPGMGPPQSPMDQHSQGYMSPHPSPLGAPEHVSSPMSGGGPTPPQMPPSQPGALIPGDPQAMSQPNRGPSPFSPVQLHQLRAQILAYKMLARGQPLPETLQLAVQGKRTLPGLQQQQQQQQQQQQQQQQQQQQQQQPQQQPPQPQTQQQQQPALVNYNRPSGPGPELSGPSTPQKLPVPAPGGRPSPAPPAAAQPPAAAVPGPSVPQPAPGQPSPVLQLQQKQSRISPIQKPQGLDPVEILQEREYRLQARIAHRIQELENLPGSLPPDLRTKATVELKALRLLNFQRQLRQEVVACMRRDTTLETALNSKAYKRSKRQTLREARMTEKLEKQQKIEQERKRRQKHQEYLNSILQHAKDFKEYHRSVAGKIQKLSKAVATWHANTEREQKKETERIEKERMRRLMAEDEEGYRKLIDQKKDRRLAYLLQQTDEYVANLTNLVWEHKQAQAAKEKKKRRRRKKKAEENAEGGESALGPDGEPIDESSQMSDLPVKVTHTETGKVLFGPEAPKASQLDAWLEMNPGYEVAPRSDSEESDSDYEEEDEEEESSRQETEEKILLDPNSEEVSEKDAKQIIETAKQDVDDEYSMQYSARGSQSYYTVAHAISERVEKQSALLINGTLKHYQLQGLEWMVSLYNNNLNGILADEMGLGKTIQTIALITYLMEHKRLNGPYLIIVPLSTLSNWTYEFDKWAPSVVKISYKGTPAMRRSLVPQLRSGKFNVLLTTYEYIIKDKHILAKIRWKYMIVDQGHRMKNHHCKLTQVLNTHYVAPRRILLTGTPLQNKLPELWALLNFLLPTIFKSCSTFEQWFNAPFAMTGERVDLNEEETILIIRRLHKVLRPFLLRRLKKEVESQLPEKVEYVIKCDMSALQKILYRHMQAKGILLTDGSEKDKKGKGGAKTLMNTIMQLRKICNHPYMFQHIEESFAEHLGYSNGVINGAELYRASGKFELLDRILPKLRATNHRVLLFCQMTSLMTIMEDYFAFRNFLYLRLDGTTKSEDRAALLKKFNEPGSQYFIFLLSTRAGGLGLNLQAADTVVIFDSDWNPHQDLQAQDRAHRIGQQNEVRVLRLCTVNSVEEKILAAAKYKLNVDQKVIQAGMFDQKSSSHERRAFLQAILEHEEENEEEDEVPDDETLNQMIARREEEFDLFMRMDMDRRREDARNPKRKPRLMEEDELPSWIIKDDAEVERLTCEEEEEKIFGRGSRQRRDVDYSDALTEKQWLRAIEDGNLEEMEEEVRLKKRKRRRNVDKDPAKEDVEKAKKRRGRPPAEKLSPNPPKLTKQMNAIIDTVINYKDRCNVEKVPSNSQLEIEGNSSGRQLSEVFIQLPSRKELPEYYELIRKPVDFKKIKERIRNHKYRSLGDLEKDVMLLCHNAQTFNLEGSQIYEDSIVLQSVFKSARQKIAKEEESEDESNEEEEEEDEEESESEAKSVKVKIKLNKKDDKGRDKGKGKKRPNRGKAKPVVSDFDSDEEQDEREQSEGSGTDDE

T1 sequence (P51532 whole entry, the tested form may be a part): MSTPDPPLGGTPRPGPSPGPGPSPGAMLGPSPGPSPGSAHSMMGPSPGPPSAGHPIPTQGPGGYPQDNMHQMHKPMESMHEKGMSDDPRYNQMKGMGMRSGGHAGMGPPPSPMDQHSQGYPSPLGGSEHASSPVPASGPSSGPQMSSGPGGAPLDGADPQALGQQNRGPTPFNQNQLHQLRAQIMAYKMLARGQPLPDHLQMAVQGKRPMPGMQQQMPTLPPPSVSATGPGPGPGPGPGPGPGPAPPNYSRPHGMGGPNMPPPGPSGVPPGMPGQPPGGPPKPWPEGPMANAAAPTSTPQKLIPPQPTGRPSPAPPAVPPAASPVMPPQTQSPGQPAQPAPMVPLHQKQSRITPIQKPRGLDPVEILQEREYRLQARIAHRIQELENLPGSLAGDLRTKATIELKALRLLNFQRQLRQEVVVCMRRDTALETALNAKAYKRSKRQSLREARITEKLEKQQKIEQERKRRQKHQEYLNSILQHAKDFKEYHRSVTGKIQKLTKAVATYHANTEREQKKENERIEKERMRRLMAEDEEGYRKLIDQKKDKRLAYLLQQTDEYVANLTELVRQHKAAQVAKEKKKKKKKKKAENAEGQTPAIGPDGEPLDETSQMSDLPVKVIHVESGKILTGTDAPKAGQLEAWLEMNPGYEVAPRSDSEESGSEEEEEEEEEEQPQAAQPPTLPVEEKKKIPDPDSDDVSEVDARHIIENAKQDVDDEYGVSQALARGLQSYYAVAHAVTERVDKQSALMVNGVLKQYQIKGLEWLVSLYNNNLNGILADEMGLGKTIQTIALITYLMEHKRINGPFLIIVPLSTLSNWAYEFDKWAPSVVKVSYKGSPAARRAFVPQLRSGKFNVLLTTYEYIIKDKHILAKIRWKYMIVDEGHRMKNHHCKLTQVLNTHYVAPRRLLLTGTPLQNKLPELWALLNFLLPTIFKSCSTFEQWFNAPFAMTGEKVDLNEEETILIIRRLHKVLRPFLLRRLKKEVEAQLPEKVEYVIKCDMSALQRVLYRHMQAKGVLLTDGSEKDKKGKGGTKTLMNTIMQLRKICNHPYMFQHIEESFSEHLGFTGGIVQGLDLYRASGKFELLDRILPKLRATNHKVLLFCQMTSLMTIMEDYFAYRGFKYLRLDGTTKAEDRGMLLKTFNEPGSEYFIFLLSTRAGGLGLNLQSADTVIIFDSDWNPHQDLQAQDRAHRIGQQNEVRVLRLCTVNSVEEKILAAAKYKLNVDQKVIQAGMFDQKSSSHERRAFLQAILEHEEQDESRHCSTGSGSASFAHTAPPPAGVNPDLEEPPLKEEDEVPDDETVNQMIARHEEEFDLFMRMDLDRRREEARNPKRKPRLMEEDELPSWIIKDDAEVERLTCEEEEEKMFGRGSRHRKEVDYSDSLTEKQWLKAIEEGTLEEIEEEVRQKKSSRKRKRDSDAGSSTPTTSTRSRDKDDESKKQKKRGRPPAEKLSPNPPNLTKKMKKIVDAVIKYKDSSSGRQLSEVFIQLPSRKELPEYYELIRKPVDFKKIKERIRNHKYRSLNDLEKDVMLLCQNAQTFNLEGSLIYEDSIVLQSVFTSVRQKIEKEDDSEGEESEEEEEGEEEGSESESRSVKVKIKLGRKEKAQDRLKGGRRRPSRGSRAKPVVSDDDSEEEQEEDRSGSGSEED
T2 sequence (P51531 whole entry, the tested form may be a part): as the sequence (P51531 whole entry E852Q, the tested form may be a part) above, with Q852E counted along it

SMILES	pIC50 [2]	pIC50 [3]	pEC50 [13]	pEC50 [14]	pEC50 (SBC-5)	further results
Nc1ncnc2c1ncn2[C@@H]1O[C@H](COP(=O)(O)OP(=O)(O)O)[C@@H](O)[C@H]1O						ΔTm [1]: 3.1 °C
O=C(Nc1ccncc1)Nc1ccnc(Cl)c1	5.96	6.11				ΔTm [4]: 3.8 °C; ΔTm [5]: 5.8 °C; Activity [6]: Dose-dependent effect; pKd [6]: 7.06; pKd [7]: 6.35; pKd [8]: 6.55; solubility thermodynamic [9]: 3100 µM (≈ 771 µg/mL); solubility thermodynamic [10]: 330 µM (≈ 82.1 µg/mL); pIC50 [11]: 5.09; inhibition [12]: Active
O=C(Nc1ccnc(Cl)c1)Nc1ccccn1	5.42	5.77				
O=C(Nc1ccnc(Cl)c1)Nc1cc(C(F)(F)F)ns1			6.03	6.89	< 5.00	
Cc1c[nH]c(NC(=O)Nc2ccnc(Cl)c2)n1	< 4.30					
O=C(Nc1cc(C(F)F)ns1)Nc1cc(Cl)ncc1CO	> 8.30	> 8.30	7.38	7.89	< 5.00	
O=C(Nc1ccnc(Cl)c1)Nc1ccnc(C(F)F)c1	6.96					
Nc1cnc(Cl)cc1NC(=O)Nc1cc(C(F)F)ns1	> 8.30	> 8.30	7.59	7.89	< 5.00	solubility thermodynamic [10]: 40 µM (≈ 12.8 µg/mL)
O=C(Nc1cc(C(F)F)ns1)Nc1cc(F)ncc1CO	> 8.30	> 8.30	8.00	8.40	< 5.00	solubility thermodynamic [10]: 34 µM (≈ 10.8 µg/mL); pEC50 [15]: 8.00; Time (Mus musculus [16]): 12 h; inhibition in vivo at 7.5 mg/kg (RERF-LC-AI [17]): 21%; inhibition in vivo at 20 mg/kg (RERF-LC-AI [18]): 55%; inhibition (Mus musculus [19]): Dose-dependent effect; T/C (RERF-LC-AI [20]): 30%; Activity (Mus musculus [21]): Non-Toxic; inhibition in vivo at 20 mg/kg (Mus musculus [22]): ≤ 90%; inhibition (Mus musculus [23]): inactive; inhibition (Mus musculus [24]): Dose-dependent effect
O=C(Nc1ccnc(Cl)c1)Nc1ccnc(C(F)(F)F)c1	7.22	7.52				
Cc1csc(NC(=O)Nc2ccnc(Cl)c2)n1	6.01	6.24				
Cc1cc(NC(=O)Nc2ccnc(Cl)c2)ccn1	6.70	6.82				
Nc1cnc(F)cc1NC(=O)Nc1cc(C(F)F)ns1	> 8.30	> 8.30	8.00	8.30	< 5.00	solubility thermodynamic [10]: 92 µM (≈ 27.9 µg/mL)
Cc1cc(NC(=O)Nc2ccnc(Cl)c2)sn1			< 5.00	6.19	< 5.00	
O=C(Nc1ccnc(Cl)c1)Nc1cc(C(F)F)ns1			6.44	7.51	5.20	pKd [25]: 7.89; pKd [26]: < 5.00
